Data reported in ChEMBL document CHEMBL4725241, “Discovery of BMS-986235/LAR-1219: A Potent Formyl Peptide Receptor 2 (FPR2) Selective Agonist for the Prevention of Heart Failure” (J Med Chem, 2020).
The source made the active and inactive calls. The calls are words filed in the database; no cut-off is given here.

How the values were obtained:
fMet-Leu-Phe receptor [1] = biological target: T1, fMet-Leu-Phe receptor (Homo sapiens, UniProt P21462); assay: Agonist activity at human FPR1 expressed in HEK 293 cells co-expressing Galpha15 measured every 1.5 sec for 80 sec by Fluo-4 NW staining based scanning fluorometric method; type: cell-based, HEK293
T1 sequence (P21462 whole entry): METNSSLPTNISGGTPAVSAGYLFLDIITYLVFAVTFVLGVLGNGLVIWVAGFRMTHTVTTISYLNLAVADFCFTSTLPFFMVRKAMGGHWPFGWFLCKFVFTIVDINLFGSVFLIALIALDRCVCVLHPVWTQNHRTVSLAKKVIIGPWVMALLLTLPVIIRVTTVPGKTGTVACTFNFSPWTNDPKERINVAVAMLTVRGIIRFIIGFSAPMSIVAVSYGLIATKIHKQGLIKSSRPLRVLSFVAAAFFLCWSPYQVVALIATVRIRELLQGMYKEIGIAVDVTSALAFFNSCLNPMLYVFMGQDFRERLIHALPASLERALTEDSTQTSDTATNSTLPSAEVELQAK

[2] = In vivo […] in mouse assessed as reduction in LPS-induced neutrophil infiltration in BALF cells at 1 mg/kg, po relative to control; type: functional
Outline: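 Mice were given LPS and dosed orally at 1 mg/kg. Neutrophils in BALF were counted, and percent inhibition was calculated.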

Cytochrome P450 3A4 = Cytochrome P450 3A4 (Homo sapiens, UniProt P08684); assay: Inhibition of recombinant human CYP3A4; type: ADME
fMet-Leu-Phe receptor [3] = biological target: T1, fMet-Leu-Phe receptor; assay: Agonist activity at human FPR1 expressed in CHO cells assessed as reduction cAMP accumulation incubated for 1 hr by TR-FRET assay; type: functional, cell-based
Outline: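 CHO cells overexpressing the receptor were used, 2,000 hFPR2 or 4,000 hFPR1 cells/well. Cells were incubated 30 min at room temperature with compound (1.7 nM-100 µM, 1% DMSO), IBMX 200 µM and forskolin (5 µM for FPR2, 10 µM for FPR1) in DPBS/0.1% BSA. cAMP was read by HTRF after 1 h lysis against a standard curve. Data were fitted to a 4-parameter logistic, average of ≥2 occasions.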

[4] = biological target: T2, Formyl peptide receptor 2 (Mus musculus, UniProt O88536); assay: Agonist activity at mouse FPR2 expressed in CHO cells assessed as reduction cAMP accumulation incubated for 1 hr by TR-FRET assay; type: cell-based
T2 sequence (O88536 whole entry): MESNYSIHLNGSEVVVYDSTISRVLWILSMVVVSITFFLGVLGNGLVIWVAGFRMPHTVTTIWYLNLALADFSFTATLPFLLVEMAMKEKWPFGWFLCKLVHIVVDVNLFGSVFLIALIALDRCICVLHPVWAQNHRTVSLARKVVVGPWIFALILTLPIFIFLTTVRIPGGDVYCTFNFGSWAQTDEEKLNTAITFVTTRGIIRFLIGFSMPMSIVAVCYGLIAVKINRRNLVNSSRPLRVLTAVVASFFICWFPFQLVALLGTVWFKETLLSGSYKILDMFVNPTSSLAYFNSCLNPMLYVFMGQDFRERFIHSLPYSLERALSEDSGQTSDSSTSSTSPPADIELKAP

fMet-Leu-Phe receptor [5] = biological target: T3, fMet-Leu-Phe receptor (Mus musculus, UniProt P33766); assay: Agonist activity at mouse FPR1 expressed in CHO cells assessed as reduction cAMP accumulation incubated for 1 hr by TR-FRET assay; type: functional, cell-based
T3 sequence (P33766 whole entry): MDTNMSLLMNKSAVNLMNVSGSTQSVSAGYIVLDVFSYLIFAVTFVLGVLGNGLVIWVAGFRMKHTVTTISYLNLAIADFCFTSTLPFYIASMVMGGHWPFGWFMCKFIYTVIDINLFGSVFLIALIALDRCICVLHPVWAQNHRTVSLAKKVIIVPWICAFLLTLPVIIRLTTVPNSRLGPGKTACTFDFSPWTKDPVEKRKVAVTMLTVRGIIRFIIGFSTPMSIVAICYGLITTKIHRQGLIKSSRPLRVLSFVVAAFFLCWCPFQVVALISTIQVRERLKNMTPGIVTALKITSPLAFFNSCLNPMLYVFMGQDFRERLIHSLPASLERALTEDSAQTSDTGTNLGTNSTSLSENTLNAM

CHO [6] = assay: Selectivity ratio of agonist activity at human FPR1 expressed in CHO cells to agonist activity at human FPR2 expressed in CHO cells; type: cell-based
Outline: (§1)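 Ratio of FPR1 to FPR2 EC50 from the CHO-cell forskolin/IBMX cAMP HTRF assay, 30 min at room temperature, 4-parameter logistic fit.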

CHO [7] = assay: Selectivity ratio of agonist activity at mouse FPR1 expressed in CHO cells to agonist activity at mouse FPR2 expressed in CHO cells; type: cell-based; outline: as §1
[8] = Volume of distribution at steady state in Crl:CD(SD) rat at 1 mg/kg, iv by LC-MS/MS analysis; type: ADME, organism-based; details: in vivo, read-out: Vdss
Outline: (§2)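 Male animals received intravenous solution in DMSO/PEG400/saline (5/47.5/47.5). EDTA plasma was extracted with methanol/acetonitrile (1:1) plus internal standard and quantified by LC-MS/MS. AUC0-inf was calculated by the trapezoidal rule with terminal-phase kel extrapolation.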

[9] = Volume of distribution at steady state in Beagle dog at 1 mg/kg, iv by LC-MS/MS analysis; type: ADME, organism-based, Canis lupus familiaris; details: in vivo, read-out: Vdss; outline: as §2
[10] = Volume of distribution at steady state in cynomolgus monkey at 1 mg/kg, iv by LC-MS/MS analysis; type: ADME, organism-based, Macaca fascicularis; details: in vivo, read-out: Vdss; outline: as §2
[11] = Total clearance in cynomolgus monkey at 1 mg/kg, iv by LC-MS/MS analysis; type: ADME, organism-based, Macaca fascicularis; details: in vivo; outline: as §2
[12] = Cmax in Crl:CD(SD) rat at 1 mg/kg, po by LC-MS/MS analysis; type: ADME, organism-based; parameters: route oral, dose 1 mg/kg; details: in vivo
Outline: (§3)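 Male animals dosed orally with a suspension in 0.5% MC. Blood was taken into EDTA 2K capillaries and plasma was stored frozen. Plasma was mixed with methanol/acetonitrile (1:1) plus internal standard, centrifuged, and drug was measured by LC-MS/MS. AUC0-inf was obtained by the trapezoidal rule, extrapolated with kel from the terminal phase. t1/2 = ln2/kel.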

[13] = Half life in BALB/cCrSlc mouse at 1 mg/kg, po by LC-MS/MS analysis; type: ADME, organism-based; details: in vivo; outline: as §3
[14] = AUC (0 to infinity) in cynomolgus monkey at 3 mg/kg, po by LC-MS/MS analysis; type: ADME, organism-based, Macaca fascicularis; parameters: time infinity, route oral, dose 3 mg/kg; details: in vivo; outline: as §3
[15] = Clearance in dog liver microsome at 0.1 umol/l and measured for 60 mins by LC-MS/MS analysis; type: ADME, Canis lupus familiaris; details: microsomes, 1 h, 0.1 µM, dose 0.1 µmol/L
Outline: (§4)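 Liver microsomes (1 mg protein/mL final) with an NADPH regenerating system were preincubated 5 min at 37°C, then given 0.1 µmol/L compound. Samples were taken at 0-60 min, quenched in methanol/acetonitrile with internal standard, and analysed by LC-MS/MS. Runs were in triplicate. kel came from 5-30 min points. CLint = kel/protein concentration (mL/min/mg protein).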

[16] = Clearance in monkey liver microsome at 0.1 umol/l and measured for 60 mins by LC-MS/MS analysis; type: ADME, Macaca mulatta; details: rhesus monkey, microsomes, 1 h, 0.1 µM, dose 0.1 µmol/L; outline: as §4
Mus musculus = assay: Antiinflammatory activity in mouse assessed as increase in LPS-induced IL-10 expression at 0.3 mg/kg, po

Cytochrome P450 3A4, sequence (P08684 whole entry): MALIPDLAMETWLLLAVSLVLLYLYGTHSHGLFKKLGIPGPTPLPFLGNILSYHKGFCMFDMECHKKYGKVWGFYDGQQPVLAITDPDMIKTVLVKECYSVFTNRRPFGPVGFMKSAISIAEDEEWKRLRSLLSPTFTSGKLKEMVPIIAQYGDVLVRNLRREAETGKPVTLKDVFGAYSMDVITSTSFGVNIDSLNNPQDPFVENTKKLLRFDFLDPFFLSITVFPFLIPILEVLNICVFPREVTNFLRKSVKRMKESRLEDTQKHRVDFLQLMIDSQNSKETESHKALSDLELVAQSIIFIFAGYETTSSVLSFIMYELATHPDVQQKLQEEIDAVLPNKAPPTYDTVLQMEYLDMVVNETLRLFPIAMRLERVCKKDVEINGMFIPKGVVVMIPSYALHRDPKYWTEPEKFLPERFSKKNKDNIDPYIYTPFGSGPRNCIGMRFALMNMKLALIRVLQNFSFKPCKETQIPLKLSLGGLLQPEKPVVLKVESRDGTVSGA

Compound `COc1cc(F)c([C@@H]2CNC(=O)[C@H]2NC(=O)Nc2ccccc2)c(F)c1` [BMS-986235] has an EC50 (fMet-Leu-Phe receptor [1]) of 2800 nM, an inhibition in vivo at 1 mg/kg [2] of 88% and an IC50 (Cytochrome P450 3A4) of over 20000 nM. The EC50 (fMet-Leu-Phe receptor [3]) was 400 nM, the EC50 [4] was 0.5 nM and the EC50 (fMet-Leu-Phe receptor [5]) was 500 nM. It also gave a Ratio EC50 (CHO [6]) of 80, a Ratio EC50 (CHO [7]) of 1000 and a Vd [8] of 3 L/kg. For the same compound, the Vd [9] was 0.98 L/kg, the Vd [10] was 1.2 L/kg and the clearance [11] was 12 mL/min/kg. For the same compound, the Cmax [12] was 240 nM, the half-life [13] was 40.8 min and the AUC(0-inf) [14] was 5.8 µM·h. The CLH [15] was 42 µL/min/mg, the CLH [16] was 30 µL/min/mg and the Activity (Mus musculus) was “Active”.
